# ChEMBL document CHEMBL1629656, “Oritavancin kills stationary-phase and biofilm Staphylococcus aureus cells in vitro” (Antimicrob Agents Chemother, 2009)
# Calls of active or inactive are those of the source. The rule behind the calls is not given here.
# Legend:
# [1] = test system: Staphylococcus aureus; test: Antimicrobial activity against methicillin-resistant Staphylococcus aureus ATCC 33591 planktonic cells by broth microdilution method in presence of 0.002% polysorbate 80; assay type: functional
# [2] = test system: Staphylococcus aureus; test: Antimicrobial activity against vancomycin-resistant Staphylococcus aureus isolate VRS5 planktonic cells by broth microdilution method in presence of 0.002% polysorbate 80; assay type: functional
# [3] = test system: Staphylococcus aureus; test: Bactericidal activity against stationary-phase vancomycin-resistant Staphylococcus aureus isolate VRS5 grown on nutrient-depleted CAMHB medium at 2 ug/ml after 24 hrs by time kill analysis
# [4] = test system: Staphylococcus aureus; test: Bactericidal activity against stationary-phase methicillin-resistant Staphylococcus aureus ATCC 33591 grown on nutrient-depleted CAMHB medium at 4 ug/ml after 24 hrs by time kill analysis; assay type: functional, organism-based
# How it was run: (§1)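 Overnight stationary-phase cultures inoculated at ~10^7 CFU/ml into strain-matched spent CAMHB (pH 7.0, filter-sterilized). Oritavancin was kept at 0.002% polysorbate 80; daptomycin wells had 50 μg/ml CaCl2. Incubation at 37°C, 225 rpm. Samples were charcoal-quenched (25 mg/ml) before plating; points are means of duplicates. Bactericidal means ≥3-log drop at 24 h versus inoculum. ≥3 repeats.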
# [5] = test system: Staphylococcus aureus; test: Antimicrobial activity against methicillin-sensitive Staphylococcus aureus ATCC 29213 assessed as inhibition of biofilm formation after 24 hrs by serial dilution method in presence of 0.002% polysorbate 80; assay type: functional
# [6] = test system: Homo sapiens; test: fCmax in human at 450 […]; assay type: ADME, organism-based; details: in vivo
# [7] = test system: Staphylococcus aureus; test: Bactericidal activity against stationary-phase methicillin-resistant Staphylococcus aureus ATCC 33591 grown on nutrient-depleted CAMHB medium at 2 ug/ml after 24 hrs by time kill analysis; assay type: functional, organism-based; how it was run: as §1
# [8] = test system: Staphylococcus aureus; test: Bactericidal activity against stationary-phase vancomycin-resistant Staphylococcus aureus isolate VRS5 grown on nutrient-depleted CAMHB medium at 4 ug/ml after 24 hrs by time kill analysis; assay type: functional, organism-based; how it was run: as §1
# [9] = test system: Staphylococcus aureus; test: Antimicrobial activity against methicillin-resistant Staphylococcus aureus ATCC 33591 assessed as inhibition of biofilm formation after 24 hrs by serial dilution method in presence of 0.002% polysorbate 80; assay type: functional
# [10] = test system: Staphylococcus aureus; test: Antimicrobial activity against methicillin-sensitive Staphylococcus aureus ATCC 29213 planktonic cells by broth microdilution method in presence of 0.002% polysorbate 80; assay type: functional
# [11] = test system: Staphylococcus aureus; test: Bacteriostatic activity against stationary-phase methicillin-resistant Staphylococcus aureus ATCC 33591 grown on nutrient-depleted CAMHB medium at 8 ug/ml after 24 hrs by time kill analysis; assay type: functional, organism-based; how it was run: as §1
# [12] = test system: Staphylococcus aureus; test: Antimicrobial activity against 4.6 X 10^6 CFU/peg methicillin-susceptible Staphylococcus aureus ATCC 29213 planktonic cells by broth microdilution method
# [13] = test system: Staphylococcus aureus; test: Bacteriostatic activity against stationary-phase vancomycin-resistant Staphylococcus aureus isolate VRS5 grown on nutrient-depleted CAMHB medium at 8 ug/ml after 24 hrs by time kill analysis; assay type: functional, organism-based; how it was run: as §1
# [14] = test system: Staphylococcus aureus; test: Bactericidal activity against exponential-phase methicillin-sensitive Staphylococcus aureus ATCC 29213 assessed as log reduction in bacterial count at 4 ug/ml within 2 hrs by time kill analysis; assay type: functional
# [15] = test system: Staphylococcus aureus; test: Bactericidal activity against exponential-phase methicillin-sensitive Staphylococcus aureus ATCC 29213 grown on nutrient-depleted CAMHB medium at 16 ug/ml after 24 hrs by time kill analysis; assay type: functional, organism-based
# [16] = test system: Staphylococcus aureus; test: Antimicrobial activity against stationary-phase methicillin-sensitive Staphylococcus aureus ATCC 29213 membrane depolarization at 4 ug/ml after 30 mins using DiSC3(5) dye based fluorescence spectrophotometry; assay type: functional, organism-based
# How it was run: (§2)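 Cells loaded with 1.5 μM DiSC3(5) 30 min in the dark at ambient temperature, diluted to OD600 0.005. Drug added without polysorbate 80. Fluorescence (ex 612/em 665 nm) followed for 30 min. Three repeats.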
# [17] = test system: Staphylococcus aureus; test: Bactericidal activity against stationary-phase methicillin-sensitive Staphylococcus aureus ATCC 29213 grown on nutrient-depleted CAMHB medium at 4 ug/ml after 24 hrs by time kill analysis; assay type: functional, organism-based; how it was run: as §1
# [18] = test system: Staphylococcus aureus; test: Antimicrobial activity against exponential-phase methicillin-sensitive Staphylococcus aureus ATCC 29213 assessed as membrane depolarization at 4 ug/ml after 30 mins using DiSC3(5) dye based fluorescence spectrophotometry; assay type: functional, organism-based; how it was run: as §2
# [19] = test system: Staphylococcus aureus; test: Bactericidal activity against stationary-phase methicillin-sensitive Staphylococcus aureus ATCC 29213 grown on nutrient-depleted CAMHB medium at 16 ug/ml after 24 hrs by time kill analysis; assay type: functional, organism-based; how it was run: as §1
# [20] = test system: Staphylococcus aureus; test: Antimicrobial activity against exponential-phase methicillin-sensitive Staphylococcus aureus ATCC 29213 assessed as membrane permeability at 4 ug/ml after 30 mins by propidium iodide staining-based fluorescence spectrophotometry; assay type: functional, organism-based
# How it was run: (§3)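 Cells prepared as for depolarization, in HEPES-CaCl2 buffer with glucose (exponential) or without (stationary), OD600 0.005. Syto 9 at 5 μM and propidium iodide at 30 μM. Drug added without polysorbate 80. Loss of Syto 9 fluorescence (ex 485/em 535 nm) read for 30 min. Three repeats.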
# [21] = test system: Staphylococcus aureus; test: Bactericidal activity against exponential-phase methicillin-sensitive Staphylococcus aureus ATCC 29213 grown on nutrient-depleted CAMHB medium at 0.5 ug/ml after 24 hrs by time kill analysis; assay type: functional, organism-based
# [22] = test system: Staphylococcus aureus; test: Bactericidal activity against stationary-phase methicillin-sensitive Staphylococcus aureus ATCC 29213 assessed as log reduction in bacterial count at 4 ug/ml within 2 hrs by time kill analysis; assay type: functional
# [23] = test system: Staphylococcus aureus; test: Antimicrobial activity against stationary-phase methicillin-sensitive Staphylococcus aureus ATCC 29213 assessed as membrane permeability at 4 ug/ml after 30 mins by propidium iodide staining-based fluorescence spectrophotometry; assay type: functional, organism-based; how it was run: as §3
# [24] = test system: Staphylococcus aureus; test: Bactericidal activity against exponential-phase methicillin-sensitive Staphylococcus aureus ATCC 29213 grown on nutrient-depleted CAMHB medium at 4 ug/ml after 24 hrs by time kill analysis; assay type: functional, organism-based
structure (smiles),measurement,setting,value
CO[C@H]1/C=C/O[C@@]2(C)Oc3c(C)c(O)c4c(O)c(c(/C=N/N5CCN(C)CC5)c(O)c4c3C2=O)NC(=O)/C(C)=C\C=C\[C@H](C)[C@H](O)[C@@H](C)[C@@H](O)[C@@H](C)[C@H](OC(C)=O)[C@@H]1C [RIFAMPIN],MIC,[1],< 0.03 µg/mL
same,MIC,[2],< 0.03 µg/mL
same,Activity,[3],inactive
same,Activity,[4],Active
same,MBEC,[5],4 µg/mL
same,fCmax,[6],2 µg/mL
same,Activity,[7],Active
same,Activity,[8],inactive
same,MBEC,[9],0.25 µg/mL
same,MIC,[10],< 0.02 µg/mL
CC(=O)NC[C@H]1CN(c2ccc(N3CCOCC3)c(F)c2)C(=O)O1 [LINEZOLID],Activity,[11],inactive
same,MIC,[12],8 µg/mL
same,Activity,[13],inactive
same,MBEC,[5],>128 µg/mL
same,MIC,[10],8 µg/mL
CCCCCCCCCC(=O)N[C@@H](Cc1c[nH]c2ccccc12)C(=O)N[C@H](CC(N)=O)C(=O)N[C@@H](CC(=O)O)C(=O)N[C@@H]1C(=O)NCC(=O)N[C@@H](CCCN)C(=O)N[C@@H](CC(=O)O)C(=O)N[C@H](C)C(=O)N[C@@H](CC(=O)O)C(=O)NCC(=O)N[C@H](CO)C(=O)N[C@@H]([C@H](C)CC(=O)O)C(=O)N[C@@H](CC(=O)c2ccccc2N)C(=O)O[C@@H]1C,FC,[14],3.4
same,Activity,[15],Active
same,Activity,[16],inactive
same,Activity,[17],inactive
same,Activity,[18],Active
same,Activity,[19],inactive
same,Activity,[3],inactive
same,Activity,[4],Active
same,Activity,[20],Active
same,Activity,[21],Active
same,FC,[22],0.7
same,Activity,[7],Active
same,Activity,[8],inactive
same,Activity,[23],inactive
same,Activity,[24],Active
